SUMO HTRF inh = SUMOylation inhibition; actives 0.36% (n = 290,000); AID 2006; HTRF SUMOylation assay, SAE1/SAE2 + UBC9, in vitro; P63279; inhibition, % at 35 µM; in the data active means inhibition above about 50%, passing the limit was not always enough
Target sequence (P63279 whole entry, looked up): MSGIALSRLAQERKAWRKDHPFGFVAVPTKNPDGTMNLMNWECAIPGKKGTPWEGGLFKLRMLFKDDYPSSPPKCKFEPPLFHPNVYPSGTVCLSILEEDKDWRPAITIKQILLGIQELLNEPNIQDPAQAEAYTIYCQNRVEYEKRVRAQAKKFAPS
IMP-1 inhibitor = blocks Pseudomonas aeruginosa IMP-1 metallo-beta-lactamase. actives 0.45% (n = 290,000). purified IMP-1, nitrocefin hydrolysis, epi-absorbance fluorescence. inhibition, % at 5.6 µM;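 active means inhibition above the mean plus 3 SD of all compounds in the same screening run, cut at about 4.5% in these data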;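 further: 0% = IMP-1 with DMSO and 100% = DMSO wells lacking enzyme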
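System: purified recombinant IMP-1 beta-lactamase. Medium: Zinc- and detergent-supplemented HEPES buffer, pH 7.1. Compound: one 5.6 µM dose […]. Schedule: 15 min preincubation plus 25 min reaction at 25 °C. Technique: Epi-absorbance fluorescence, 480 nm excitation, 530 nm emission.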
DNA FID counter = fluorescent intercalator displacement, NS3 helicase counter-screen. DNA fluorescent intercalator displacement, fluorescence. inhibition, % at 7.9 µM. actives 0.17% (n = 290,000). AID 1845; in the data active means inhibition above about 37%;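 further: 0% = vehicle and 100% = reference compound; higher means more ethidium bromide displaced from hairpin DNA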
VIM-2 inh = inhibitors of Pseudomonas aeruginosa VIM-2 metallo-beta-lactamase; purified VIM-2, nitrocefin hydrolysis, epi-absorbance fluorescence; inhibition, % at 5.6 µM; actives 0.89% (n = 290,000);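 active means inhibition above the mean of all tested compounds plus 3 SD, cutoff set per screening run, cut at about 7.5% in these data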;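 further: red hydrolysis product quenches plate fluorescence so inhibitors raise well fluorescence; 0% = enzyme with DMSO and 100% = DMSO without enzyme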
NS3 helicase inh = inhibitors of Hepatitis C virus NS3 helicase; NS3 helicase DNA unwinding, Cy5 molecular beacon fluorescence; inhibition, % at 10.9 µM; actives 0.56% (n = 290,000); AID 1800;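 active means inhibition above the mean of all tested compounds plus 3 SD, set per campaign, cut at about 35% in these data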;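 further: 0% = DMSO wells and 100% = thioflavine S control wells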
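test system = hepatitis C virus NS3 helicase domain fragment enzyme | reagent = annealed dual-labelled DNA beacon duplex, ATP-started | times = 1 h at 25 °C | detection = Cy5 fluorescence, 0 and 60 min reads | read-out basis = percent inhibition from t60/t0 fluorescence ratio | control set = DMSO and thioflavine S | replication = one well per compound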
The depositor's hits bear a star. Hits are enriched below; roughly 2.1% of the tested compounds scored in any of these assays.

CCSc1nc(N)c2c3c(sc2n1)CN(C)CC3 was read as SUMO HTRF inh 7, IMP-1 inhibitor 0, DNA FID counter 17, VIM-2 inh 8.5* and NS3 helicase inh -6.
For Cc1ccc(NC(=S)N(CCCN(C)C)Cc2cc3cc4c(cc3[nH]c2=O)OCO4)cc1 the results were SUMO HTRF inh 12, IMP-1 inhibitor -3, DNA FID counter 38*, VIM-2 inh -2 and NS3 helicase inh -3.
CCOc1c(O)ccc(/C=C2\SC(=S)NC2=O)c1[N+](=O)[O-] was read as SUMO HTRF inh 50*, IMP-1 inhibitor -2, DNA FID counter 2, VIM-2 inh 0 and NS3 helicase inh 32.
Screening COc1ccc(Cc2nc3ccc(C(=O)N(C)CCn4ccnc4)cc3o2)cc1OC returned SUMO HTRF inh 16, IMP-1 inhibitor -4, DNA FID counter 0, VIM-2 inh 2 and NS3 helicase inh 0.
Screening Cn1cc(S(=O)(=O)c2ccccc2)c(=O)c2cc(Cl)ccc21 returned SUMO HTRF inh 8, IMP-1 inhibitor 1, DNA FID counter -6, VIM-2 inh 1 and NS3 helicase inh -1.
For CCCCOc1ccc(C(O)(CCC)CCN2CCOCC2)cc1 (stereo not given) the results were SUMO HTRF inh -2, IMP-1 inhibitor -3, DNA FID counter 5, VIM-2 inh -4 and NS3 helicase inh -12.
Cc1cccc(C(=O)NNC(=O)C2CC2)c1 was read as SUMO HTRF inh 8, IMP-1 inhibitor -2, DNA FID counter -3, VIM-2 inh 8.7* and NS3 helicase inh 4.
For O=C(O)/C(=C\c1ccccc1OC(F)F)c1ccc(-c2ccccc2)cc1 the results were SUMO HTRF inh 29, IMP-1 inhibitor 7.3*, DNA FID counter -22, VIM-2 inh -2 and NS3 helicase inh 1.
For CCOc1ccccc1C(=O)N/N=C/c1cccc2cccnc12 the results were SUMO HTRF inh 17, IMP-1 inhibitor -5, DNA FID counter -21, VIM-2 inh 9.2* and NS3 helicase inh -6.
Screening CCNC(=O)Oc1ccc[nH]c1=O returned SUMO HTRF inh 88*, IMP-1 inhibitor -2, DNA FID counter 2, VIM-2 inh 0 and NS3 helicase inh 1.
Cc1c(Cl)cccc1NC(=O)Nc1cc(C(C)(C)C)on1 was read as SUMO HTRF inh -15, IMP-1 inhibitor -2, DNA FID counter -20, VIM-2 inh -2 and NS3 helicase inh -3.
For CCN(CC)CCNC(=S)Nc1ccc2nc(N3CCN(C)CC3)cc(C)c2c1 the results were SUMO HTRF inh 16, IMP-1 inhibitor -3, DNA FID counter 44*, VIM-2 inh -5 and NS3 helicase inh -1.
Screening Cn1c(=O)c2c(nc3n2CC(COc2ccccc2)O3)n(C)c1=O (stereo not given) returned SUMO HTRF inh 0, IMP-1 inhibitor 0, DNA FID counter -14, VIM-2 inh 0 and NS3 helicase inh 31.
COc1ccc(CCN2C(=O)CC(Cc3ccccc3)C2=O)cc1OC (stereo not given) was read as SUMO HTRF inh 6, IMP-1 inhibitor -2, DNA FID counter -28, VIM-2 inh -1 and NS3 helicase inh -4.
Screening O=S(=O)(c1ccc(Cl)c(NC(=S)N/N=C/c2ccc(O)cc2)c1)N1CCOCC1 returned SUMO HTRF inh -1, IMP-1 inhibitor -4, DNA FID counter -6, VIM-2 inh 3 and NS3 helicase inh -9.
For COc1ccccc1-n1c(CNC(=O)c2cccc([N+](=O)[O-])c2C)n[nH]c1=S the results were SUMO HTRF inh -21, IMP-1 inhibitor -2, DNA FID counter -5, VIM-2 inh -1 and NS3 helicase inh -4.
Screening CCOC(=O)[C@@H]1[C@H]2COc3ccc(Br)cc3[C@@H]2N2C(=O)N(c3ccc(C(F)(F)F)cc3)C(=O)[C@]12C returned SUMO HTRF inh -9, IMP-1 inhibitor -1, DNA FID counter -31, VIM-2 inh 1 and NS3 helicase inh -28.
`C#CCOCCOCCOCCNc1nc(N2CCN(C(=O)[C@H]([C@@H](C)CC)n3cc([C@@H](N)CO)nn3)CC2)nc(N2CCN(C(=O)[C@H](Cc3cc4ccccc4[nH]3)n3cc([C@@H](N)C(C)CC)nn3)CC2)n1` (stereo not given in full) gave SUMO HTRF inh -4, IMP-1 inhibitor 7.0*, DNA FID counter 41*, VIM-2 inh -4 and NS3 helicase inh -51.
CCn1c(SCC(=O)N(C(C)C)C(C)C)nnc1-c1cc2ccccc2cc1O was read as SUMO HTRF inh 17, IMP-1 inhibitor -7, DNA FID counter -40, VIM-2 inh 12* and NS3 helicase inh -5.
`Oc1c(Br)cc(/C=N/Nc2ccc(Cl)nn2)cc1Br` gave SUMO HTRF inh 27, IMP-1 inhibitor -6, DNA FID counter -5, VIM-2 inh -3 and NS3 helicase inh 17.
`COc1cc(/C=C2/SC(=S)N(Cc3ccccc3)C2=O)ccc1O` gave SUMO HTRF inh -4, IMP-1 inhibitor 4.7*, DNA FID counter 23, VIM-2 inh 3 and NS3 helicase inh 0.
Screening CC1=Nc2nc(N3CCCCC3)c(C#N)c3c4c(nc(c23)N1)N(c1ccc(C(C)C)cc1)C(=O)C4 returned SUMO HTRF inh 60*, IMP-1 inhibitor -1, DNA FID counter -5, VIM-2 inh -1 and NS3 helicase inh 30.
For CNC(=O)c1c(NC(=O)c2cccc(C)c2)sc2c1CCC2 the results were SUMO HTRF inh 7, IMP-1 inhibitor 4.7*, DNA FID counter -6, VIM-2 inh 2 and NS3 helicase inh -7.
CCCc1cc(NCCCO)n2c(nc3ccccc32)c1C#N was read as SUMO HTRF inh 22, IMP-1 inhibitor 0, DNA FID counter -12, VIM-2 inh 10* and NS3 helicase inh 14.
For O=C1S/C(=C\c2cccs2)C(=O)N1c1ccc(O)cc1 the results were SUMO HTRF inh 26, IMP-1 inhibitor -2, DNA FID counter -3, VIM-2 inh 2 and NS3 helicase inh 2.
For O=C(OCc1ccc(Br)cc1F)c1cc2ccccc2oc1=O the results were SUMO HTRF inh -9, IMP-1 inhibitor -1, DNA FID counter -15, VIM-2 inh -1 and NS3 helicase inh 9.
Screening COc1ccccc1C(=O)Nc1c2c(nn1-c1ccc(Cl)cc1)CS(=O)(=O)C2 returned SUMO HTRF inh 43, IMP-1 inhibitor 10*, DNA FID counter -10, VIM-2 inh 6 and NS3 helicase inh 5.
For COc1ccc(NC(=O)NNC(=O)c2ccccc2-n2cccc2)cc1OC the results were SUMO HTRF inh 10, IMP-1 inhibitor -2, DNA FID counter -9, VIM-2 inh 0 and NS3 helicase inh 3.
O=C(N/N=C/c1ccncc1)c1sc2ccccc2c1Cl was read as SUMO HTRF inh 13, IMP-1 inhibitor -2, DNA FID counter -28, VIM-2 inh 8.9* and NS3 helicase inh -7.
For Cc1nc2nc(-c3ccco3)nn2c(C)c1Cl the results were SUMO HTRF inh 26, IMP-1 inhibitor -3, DNA FID counter -5, VIM-2 inh 3 and NS3 helicase inh 7.

High-throughput results: PubChem BioAssay, several laboratories
